PubChem BioAssay AID720543 (The Scripps Research Institute Molecular Screening Center, 2013)
Values joined by “and” are separate entries in the source; they are usually repeats but may differ in a detail not shown here. Equal values may be shown once. In all, about 370,000 compounds went through this assay and about 2,000 (0.54%) were called active.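 How the source made its calls: active means inhibition exceeding the mean over every tested compound plus 3 SD (cut at about 30% in these data); inactive means the rest.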 The list comes from a sample in which actives are over-represented; it also holds similar structures and randomly drawn compounds. More than one record can exist for a structure, and the calls need not agree.

What follows are compounds tested against (Lyso)-N-acylphosphatidylethanolamine lipase (Mus musculus) (UniProt Q8VD66) (assay: mouse ABHD4 hydrolase activity blockers – biochemical, fluorescence polarization, primary screen (AID 720543;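 further: 0% = plate median of compound wells and 100% = S159A mutant with DMSO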)). Conditions: purified mABHD4, FP-Rh probe fluorescence polarization; at 8.92 µM; stronger effect = higher value.
Sequence of (Lyso)-N-acylphosphatidylethanolamine lipase (Mus musculus) (Q8VD66 whole entry, looked up): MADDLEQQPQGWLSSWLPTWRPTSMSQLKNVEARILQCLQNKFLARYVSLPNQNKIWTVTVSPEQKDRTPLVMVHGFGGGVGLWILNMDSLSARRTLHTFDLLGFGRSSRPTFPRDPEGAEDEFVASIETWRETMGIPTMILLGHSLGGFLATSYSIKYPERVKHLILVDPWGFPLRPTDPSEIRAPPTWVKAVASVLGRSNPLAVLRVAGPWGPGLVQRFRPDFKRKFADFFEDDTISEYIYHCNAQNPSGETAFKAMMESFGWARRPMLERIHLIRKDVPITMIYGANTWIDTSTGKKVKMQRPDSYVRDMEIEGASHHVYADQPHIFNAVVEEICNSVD
Summary of the method: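 Test system: mABHD4 protein; Read-out basis: % inhibition; Incubation: 45 min + 60 min at 25 °C; Repeats: single replicate; Technique: fluorescence polarization with parallel and perpendicular emission, 525/598 nm; Compound: 8.92 µM, single dose; Benchmarks: full inhibition S159A mutant plus DMSO, zero as sample-well median.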
`Cc1cccnc1C(NC(=O)C1CCN(Cc2ccc(Cl)c(Cl)c2)CC1)c1ccc(Cl)cc1` (stereo not given) was tested, and the inhibition was -1.83% (inactive). In the case of `O=C(Nc1cc(S(=O)(=O)Nc2ccc(Cl)cc2)ccc1O)c1ccc(F)cc1F`, the inhibition is reported as -6.3% (inactive). For `Cc1cc(C)nc(NC(=S)N2CCN(c3ccc(C(F)(F)F)cn3)CC2)c1`, the inhibition was 8.35% (inactive). `Cc1[nH]nc2c1C(c1ccc(Br)cc1)NC2=O` (stereo not given) was tested, and the inhibition was 7.99% (inactive). `CCOC(=O)Cn1c2c(n(-c3ccc(F)cc3)c1=O)C=C(c1ccccc1)[C@@H](C)C(C(=O)N(C)C1CCCCC1)=C2` was tested, and the inhibition was 34.2% (active). `CC1(C)OC(=O)C(=CNC(CO)C(=O)O)C(=O)O1` (stereo not given) was tested, and the inhibition was 5.15% (inactive). With `CN(C(=O)CCn1c(=S)oc2ccccc21)C1CCCCC1` the inhibition was 0.63% (inactive). With `Cn1c(SCC(=O)N/N=C/c2ccc(O)c(O)c2)nc2ccccc21` the inhibition was 30.7% (active). With `CN1C(=O)C2CC(O)C(SC3CC4C(=O)N(C)C(=O)C4CC3O)CC2C1=O` (stereo not given) the inhibition was 4.09% (inactive). For `O=C(O)c1cc([N+](=O)[O-])c(Nc2cccc3ccccc23)c([N+](=O)[O-])c1`, the inhibition was 35.4% (active). With `CCC[C@H]1C(=O)CC[C@@]23CCCN2C(=O)CCC[C@@H]13` the inhibition was -0.16% (inactive). For `CC(C)c1ccc(CC(=O)N2CCC2(C)C(=O)NS(=O)(=O)c2ccc(C(C)(C)C)cc2)cc1` (stereo not given), the inhibition was 59% (active). In the case of `O=C1NC(Nc2nc3ccccc3s2)(C(F)(F)F)C(=O)N1C1CCCCC1` (stereo not given), the inhibition is reported as -23% (inactive). With `CN1C(=O)c2cccc3c(N)ccc(c23)C1=O` the inhibition was 32.9% (active). In the case of `Cc1nc(CNc2ncnc3ccc(-c4ccc5c(c4)OCO5)cc23)cs1`, the inhibition is reported as -1.75% (inactive). `O=C(CN(Cc1ccc(Br)cc1)S(=O)(=O)c1ccccc1)NCc1ccncc1` was tested, and the inhibition was -0.4% (inactive). With `CC(C)c1ccc(NC(=S)NNc2ccc(Cl)c(C(=O)O)c2)cc1` the inhibition was 37.3% (active). `O=[N+]([O-])c1cc(S(=O)(=O)Nc2cccc(Cl)c2)ccc1N=Nc1c(O)[nH]c2ccccc12` was tested, and the inhibition was 7.74% (inactive). With `COc1ccc2c(C(C)c3ccc(N)cc3)cn(C)c2c1` (stereo not given) the inhibition was -3.15% (inactive). In the case of `NC(=O)C1CCN(C(=O)c2cc(S(=O)(=O)N3CCN(c4ccccc4)CC3)ccc2Cl)CC1`, the inhibition is reported as 6.55% (inactive). `Cc1cc(=O)[nH]c(SCC(=O)Nc2ccc(F)cc2F)n1` was tested, and the inhibition was 2.2% (inactive). For `Cc1ccc(NS(=O)(=O)c2ccc(N/N=C/c3ccccc3OCC(=O)O)c([N+](=O)[O-])c2)c(C)c1`, the inhibition was 52.1% (active). For `O=C(CSc1nc2ccccc2s1)NN=Cc1ccc(O)cc1O`, the inhibition was 0.63% (inactive). In the case of `CCCCCCCCNS(=O)(=O)/C=C/c1cc(C)ccc1CNC(=O)OC(C)(C)C`, the inhibition is reported as -4.09% (inactive). With `COc1ccc(C)cc1NC(=O)c1[nH]c(C)c(C(C)=O)c1C` the inhibition was -2.22% (inactive). `C[C@@H](NC(=O)OC(C)(C)C)c1nnc(S(=O)(=O)Cc2ccccc2)o1` was tested, and the inhibition was 11.2% (inactive). For `C#CCN([C@H](C(=O)OC)C(C)CC)S(=O)(=O)c1ccccc1Br` (stereo not given in full), the inhibition was -0.06% (inactive). With `CC(=O)Nc1ccc(NC(=O)CSC2=NS(=O)(=O)c3ccccc3N2)cc1` the inhibition was 0.67% (inactive). For `CC1CCCCC1NC(=O)CSc1nnc(-c2ccncc2)n1CCCN(C)C` (stereo not given), the inhibition was 18.4% (inactive). `COCCCN(C(=O)CSCc1ccc(C)cc1)c1c(N)n(Cc2ccccc2)c(=O)[nH]c1=O` was tested, and the inhibition was 2.08% (inactive). For `COCCNC(=O)c1cc2c(Br)ccc(Br)c2nc1N`, the inhibition was -4.62% (inactive). For `C=C1C(C(C)C)N(C)C2=NC(c3ccccc3)CC(=O)N12` (stereo not given), the inhibition was -4.4% (inactive). For `CCOC(=O)[C@]12CCC=C1N(Cc1ccccc1)C(=O)[C@H](CC(=O)N1CCCC1)C2`, the inhibition was -6.55% (inactive). In the case of `COC(=O)[C@@]12CCCCC=C1N(CCc1ccc(Cl)cc1)C(=O)[C@H]2CC(=O)NCc1ccc(OC)c(OC)c1`, the inhibition is reported as -1.49% (inactive). `O=C1C(=O)N(Cc2ccc(-c3ccsc3)cc2)c2ccc(OC(F)(F)F)cc21` was tested, and the inhibition was 1.83% (inactive). For `c1coc(CCNc2ncnc3ccc(-c4ccc5c(c4)OCO5)cc23)c1`, the inhibition was -22.8% (inactive). With `COc1ccc(C(=O)NC(=S)N2CCCCC2c2cccnc2)cc1OC` (stereo not given) the inhibition was -3.67% (inactive). In the case of `Cc1cccc(-n2cnc(C(=O)NNC(=S)Nc3ccccc3)c2)n1`, the inhibition is reported as 43.3% (active). In the case of `CCCCCCN1CCS(=O)(=O)N(Cc2ccc(C(F)(F)F)cc2)C(C(=O)OC)C1` (stereo not given), the inhibition is reported as -4.07% (inactive). For `NC(N)=N/N=C/c1ccc(OCc2ccc(Cl)cc2Cl)cc1`, the inhibition was 31.7% (active). With `O=S(=O)([N-]c1nc2ccccc2nc1-[n+]1ccc(Cc2ccccc2)cc1)c1ccc(Br)s1` the inhibition was 7.29% (inactive). With `COC(=O)[C@]12C[C@H](CC(=O)NCc3cccc4ccccc34)C(=O)N(CCc3ccc(OC)c(OC)c3)C1=C[C@H](C1CCCC1)O[C@@H]2C` the inhibition was -10.3% (inactive). `O=C1CC(c2ccc3c(c2)OCO3)N=C2N(CC3CC3)C/C(=C/c3ccccc3)N12` (stereo not given) was tested, and the inhibition was 5.86% (inactive). `COc1ccc(-c2noc(C(C)NS(=O)(=O)c3ccc(NC(C)=O)cc3)n2)cc1` (stereo not given) was tested, and the inhibition was 0.4% (inactive). With `Nc1[nH]c(C(=O)c2ccc(Br)cc2)c(-c2ccc3c(c2)OCO3)c1C(=O)NCCc1c[nH]c2ccccc12` the inhibition was 48.9% (active). In the case of `O=C(C(=O)N1CCC(CNC(=O)c2cccnc2Cl)CC1)c1cccs1`, the inhibition is reported as 2.01% (inactive). In the case of `COc1ccnc(C(=O)N2CCC(Oc3cccnc3)CC2)c1`, the inhibition is reported as 3.41% (inactive). In the case of `O=C(N/N=C/c1ccc(O)c(O)c1)C1c2ccccc2Oc2ccccc21`, the inhibition is reported as 26.1% (inactive). With `C=CCN1C(=O)[C@@H](CC(=O)NCCCOCCCC)[C@]2(C(=O)OCC)CCCCC/C=C/12` the inhibition was -1.53% (inactive). For `Cc1nc2ccc(C(=O)N3CCN(C(=O)C(C)(C)C)CC3)cc2n1C1CCCC1`, the inhibition was -2.14% (inactive). With `Fc1cccc(Cc2noc(CN3CCN(c4cnccn4)CC3)n2)c1` the inhibition was -0.5% (inactive). For `CC1(C)CC(=O)C(C2c3ccccc3S(=O)(=O)c3ccccc32)C(=O)C1`, the inhibition was 0.77% (inactive). With `Cc1ccccc1OCC(=O)NCC(=O)OCC(=O)c1ccc2ccccc2c1` the inhibition was 3.01% (inactive). With `CCCNC(=O)CN(Cc1ccccc1F)S(=O)(=O)c1ccc(C)cc1` the inhibition was -5.78% (inactive). For `O=C(c1ccc2c(c1)N(Cc1ccc(F)cc1)C(=O)CS2)N1CCOCC1`, the inhibition was -7.7% (inactive). For `O=C(NCc1cccs1)C1CCCN(S(=O)(=O)c2ccc([N+](=O)[O-])cc2)C1` (stereo not given), the inhibition was 4.68% (inactive). With `CN(C)[C@@H]1C(=O)C(C(N)=O)=C(O)[C@@]2(O)C(=O)C3=C(O)c4c(O)ccc(Cl)c4[C@@H](O)[C@H]3C[C@@H]12` the inhibition was 55.1% (active). In the case of `O=C(COc1ccc(Cl)cc1)NCCSc1ccccc1`, the inhibition is reported as -6.3% (inactive). `Cc1nnsc1C(=O)N/N=C/c1cccc(C(F)(F)F)c1` was tested, and the inhibition was 3.14% (inactive). With `O=C(Nc1cc(F)cc(F)c1)OC1CCC12CCC(c1ccccc1)CC2` (stereo not given) the inhibition was -31.2% (inactive). With `COc1ccc(-n2c(COc3ccccc3)nnc2SCC(=O)Nc2ccc3c(c2)OCO3)cc1` the inhibition was -9.7% (inactive). In the case of `COc1ccc(C)cc1NC(=S)Nc1ccccc1SC`, the inhibition is reported as -1.16% (inactive). `CC(Oc1ccc(Cl)cc1)c1ccnn1S(C)(=O)=O` (stereo not given) was tested, and the inhibition was 1.1% (inactive). With `CN(CCO)c1cccc2c1S(=O)(=O)N(Cc1cn(Cc3ccc(C(F)(F)F)cc3)nn1)Cc1ccccc1O2` the inhibition was 1.41% (inactive). With `COc1ccc(C2Nc3ccccc3C(=O)N2Cc2cccs2)cc1COc1c(C)cccc1C` (stereo not given) the inhibition was -15.8% (inactive). `COC(=O)[C@H](C(C)C)N1CCc2nnn(Cc3ccc(C)cc3)c2-c2ccccc2S1(=O)=O` was tested, and the inhibition was 8.58% (inactive). For `c1ccc(CNCc2ccc(CNCc3ccccc3)cc2)cc1`, the inhibition was 5.37% (inactive). For `CCOC(=O)[C@@]12CCC3=C1N(CCC3)C(=O)[C@H](CC(=O)N1CCN(C(=O)c3ccco3)CC1)C2`, the inhibition was 2.38% (inactive). For `Cc1cc(Cl)c(S(=O)(=O)Nc2ccc3c(c2)OCCO3)cc1OCC(N)=O`, the inhibition was -2.74% (inactive). In the case of `CC(=O)O[C@@]1(C(C)=O)CCC2[C@H]3C=C(C)C4=CC(=O)CC[C@@]4(C)C3CC[C@]21C` (stereo not given in full), the inhibition is reported as 5.34% (inactive). For `O=C1CC(c2ccccc2)C(c2ccccc2)=NN1` (stereo not given), the inhibition was -2.08% (inactive). For `CCC(C)[C@@H](C(=O)OC)N(CCc1cn(Cc2ccccc2)nn1)S(=O)(=O)c1ccccc1Br` (stereo not given in full), the inhibition was -6.72% (inactive). For `Cc1ccc(S(=O)(=O)/N=S(\C)C(C)C)cc1` (stereo not given), the inhibition was -2.12% (inactive). `O=C(CSc1nc2ccccc2s1)N=Nc1c(O)[nH]c2ccccc12` was tested, and the inhibition was -11.2% (inactive). In the case of `Cc1ccccc1NC(=O)CSc1ccc2nnc(-c3ccccn3)n2n1`, the inhibition is reported as 5.22% (inactive). `COCCNC(=S)Nc1cc(S(=O)(=O)N2CCOCC2)ccc1N1CCCCC1` was tested, and the inhibition was 1.6% (inactive). `CC(C)NC(=O)/C(C#N)=C\c1ccc(N(C)C)c(Br)c1` was tested, and the inhibition was 3.76% (inactive). In the case of `CCN1C(=O)/C(=C2/Sc3ccccc3N2CCCS(=O)(=O)O)SC1=S`, the inhibition is reported as 9.75% (inactive) and 31.2% (active). In the case of `O=C(c1ncn2c1c(=O)[nH]c1ccccc12)N1CCc2ccccc2C1`, the inhibition is reported as -9.48% (inactive). In the case of `CCN(C(=O)Nc1cccc2ccccc12)c1ccccc1`, the inhibition is reported as 18.5% (inactive). `C/C=C/C(=O)OCc1csc(CC(=O)Nc2ccccc2C)n1` was tested, and the inhibition was -5.94% (inactive). In the case of `O=[N+]([O-])c1cc(Cl)cc(/C=N/NC(=S)Nc2cc(S(=O)(=O)N3CCOCC3)ccc2Cl)c1O`, the inhibition is reported as 32.2% (active). `CC(C)(C)c1ccc(S(=O)(=O)NCC2CCN(C(=O)C(=O)c3cc4ccccc4o3)CC2)cc1` was tested, and the inhibition was -26.4% (inactive). With `CCOc1[nH]n(-c2ccc(Cl)cc2)c(=O)c1C=Nc1ccc(O)cc1` the inhibition was 37.3% (active). `C/C(=N\NC(=O)c1ccc(C)cc1)C1C(=O)c2ccccc2C1=O` was tested, and the inhibition was 32.6% (active).
